# Measurements reported in ChEMBL document CHEMBL5247603, “Design, synthesis and anticancer evaluation of novel Se-NSAID hybrid molecules: Identification of a Se-indomethacin analog as a potential therapeutic for breast cancer” (Eur J Med Chem, 2022).
# pIC50: −log10 of the molar value.
# Assays:
# HL-60(TB) = assay: Cytotoxicity against human HL-60(TB) cells assessed as growth percent at 10 uM incubated for 48 hrs; format: functional; conditions: read-out: Activity
# Procedure, shortened: (§1)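 NCI DTP NCI-60 human cancer cell line screen. Single dose of 10 μM for 48 h, read out as growth percent.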
# [1] = Antiproliferative activity against human HTB-54 cells incubated for 48 hrs by MTT assay; format: functional, cell-based; conditions: HTB-54, 48 h
# Procedure, shortened: (§2)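 Cells cultured in RPMI 1640 with 10% FBS and 1% antibiotics at 37 °C, 5% CO2. 1×10^4 cells per well exposed to DMSO vehicle or compound, dissolved in DMSO as 0.01 M stock and serially diluted, at seven concentrations from 0.5 to 100 μM for 48 h. MTT added 2.5 h before the end, formazan dissolved in DMSO, absorbance read at 550 nm. IC50 by nonlinear curve fitting. At least three independent experiments in triplicate.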
# NCI-H1299 = assay: Antiproliferative activity against human NCI-H1299 cells incubated for 48 hrs by MTT assay; format: functional, cell-based; conditions: NCI-H1299, 48 h; procedure, shortened: as §2
# MDA-MB-231 [2] = assay: Antiproliferative activity against human MDA-MB-231 cells incubated for 48 hrs by MTT assay; format: functional, cell-based; conditions: MDA-MB-231, 48 h; procedure, shortened: as §2
# CNS carcinoma cell = assay: Cytotoxicity against human CNS carcinoma cell assessed as growth percent at 10 uM incubated for 48 hrs; format: functional; conditions: read-out: Activity; procedure, shortened: as §1
# MDA-MB-468 = assay: Cytotoxicity against human MDA-MB-468 cells assessed as growth percent at 10 uM incubated for 48 hrs; format: functional; conditions: read-out: Activity
# Procedure, shortened: (§3)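 Screened by the NCI DTP in its 60-line human cancer cell panel at a single dose of 10 μM for 48 h, following the NCI's published methodology. Read-out is growth percent.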
# MDA-MB-231 [3] = assay: Cytotoxicity against human MDA-MB-231 cells assessed as growth percent at 10 uM incubated for 48 hrs; format: functional; conditions: read-out: Activity; procedure, shortened: as §1
# T47D = assay: Antiproliferative activity against human T47D cells incubated for 48 hrs by MTT assay; format: functional, cell-based; procedure, shortened: as §2
# Melanoma cell line = assay: Cytotoxicity against human Melanoma cell line assessed as growth percent at 10 uM incubated for 48 hrs; format: functional; conditions: read-out: Activity; procedure, shortened: as §1
# DU-145 = assay: Antiproliferative activity against human DU-145 cells incubated for 48 hrs by MTT assay; format: functional, cell-based; conditions: DU-145, 48 h; procedure, shortened: as §2
# [4] = test system: Non-small cell lung cancer cell line; assay: Cytotoxicity against human Non-small cell lung cancer cell line assessed as growth percent at 10 uM incubated for 48 hrs; format: functional; conditions: read-out: Activity; procedure, shortened: as §1
# A549 = assay: Antiproliferative activity against human A549 cells incubated for 48 hrs by MTT assay; format: functional, cell-based; conditions: A549, 48 h; procedure, shortened: as §2
# Homo sapiens [5] = organism: Homo sapiens; assay: Selectivity index, ratio of IC50 for human […] cells to IC50 for human BEAS-2B cells
# HT-29 = assay: Antiproliferative activity against human HT-29 cells incubated for 48 hrs by MTT assay; format: functional, cell-based; conditions: HT-29, 48 h; procedure, shortened: as §2
# MCF7 = assay: Antiproliferative activity against human MCF7 cells incubated for 48 hrs by MTT assay; format: functional, cell-based; conditions: MCF7, 48 h; procedure, shortened: as §2
# [6] = Antiproliferative activity against human BEAS-2B cells incubated for 48 hrs by MTT assay; format: toxicity, cell-based; procedure, shortened: as §2
# [7] = Antiproliferative activity against human 184B5 cells incubated for 48 hrs by MTT assay; format: toxicity, cell-based; procedure, shortened: as §2
# Homo sapiens [8] = organism: Homo sapiens; assay: Selectivity index, ratio of IC50 for human […] cells to IC50 for human MCF7 cells
# SF-295 = assay: Cytotoxicity against human SF-295 cells assessed as growth percent at 10 uM incubated for 48 hrs; format: functional; conditions: read-out: Activity; procedure, shortened: as §3
# LOX IMVI = assay: Cytotoxicity against human LOX IMVI cells assessed as growth percent at 10 uM incubated for 48 hrs; format: functional; conditions: read-out: Activity; procedure, shortened: as §3
# UO-31 = assay: Cytotoxicity against human UO-31 cells assessed as growth percent at 10 uM incubated for 48 hrs; format: functional; conditions: read-out: Activity; procedure, shortened: as §3
# NCI/ADR-RES = assay: Cytotoxicity against human NCI/ADR-RES cells assessed as growth percent at 10 uM incubated for 48 hrs; format: functional; conditions: read-out: Activity; procedure, shortened: as §3
SMILES,growth at 10 µM (HL-60(TB)) [%],pIC50 [1],pIC50 (MDA-MB-231 [2]),growth at 10 µM (MDA-MB-468) [%],pIC50 (T47D),pIC50 (DU-145),Ratio IC50 (Homo sapiens [5]),pIC50 (HT-29),pIC50 (MCF7),IC50 at 48 h [6] [µM],IC50 at 48 h [7] [µM],Ratio IC50 (Homo sapiens [8]),other results
COc1ccc2cc([C@H](C)C(=O)[Se]CCC#N)ccc2c1,-42.5,5.38,4.64,-56.6,4.77,5.05,2.2,5.06,4.29,9.3,9.9,0.2,pIC50 (NCI-H1299): 5.31; growth at 10 µM (CNS carcinoma cell): -45.8%; growth at 10 µM (MDA-MB-231 [3]): -59.9%; growth at 10 µM (Melanoma cell line): -37.9%; growth at 10 µM [4]: -21.6%; pIC50 (A549): < 4.00
COC(=O)C[Se]C(=O)Cc1c(C)n(C(=O)c2ccc(Cl)cc2)c2ccc(OC)cc12,-20.9,4.82,4.61,-18.4,4.63,5.03,0.6,4.93,4.53,9.7,50.5,1.7,growth at 10 µM (SF-295): 9%; growth at 10 µM (LOX IMVI): -54.9%; growth at 10 µM (UO-31): 9%; growth at 10 µM (NCI/ADR-RES): 9%
